According to ChEMBL document CHEMBL1127500, “Structure-activity studies of benzimidazole-based DNA-cleaving agents. Comparison of benzimidazole, pyrrolobenzimidazole, and tetrahydropyridobenzimidazole analogues” (1994):

Key:
Assay type in all cases: functional
A549 = assay: Antitumor activity against A549/ATCC cell line; details: Homo sapiens
In short: (§1)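 Drugs were screened against a panel of up to 60 human cancer cell lines. The end-point was LC50, the drug concentration lethal to 50% of the cancer cells. Values were expressed as log LC50 and plotted as mean graphs centred on the log of the panel-mean LC50. Bars to the right mark lines with lower log LC50 than the mean.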

CCRF-CEM = assay: Antitumor activity against CCRF-CEM leukemia cell line; details: Homo sapiens, read-out: Log LC50 (the source's name) (converted); in short: as §1
COLO 205 = assay: Antitumor activity against COLO 205 cell line; details: Homo sapiens, read-out: Log LC50 (the source's name) (converted); in short: as §1
DMS-114 = assay: Antitumor activity against DMS 114 cell line; details: Homo sapiens; in short: as §1
EKVX = assay: Antitumor activity against EKVX cell line; details: Homo sapiens; in short: as §1
HCT-116 = assay: Antitumor activity against HCT116 cell line; details: Homo sapiens, read-out: Log LC50 (the source's name) (converted); in short: as §1
HOP-62 = assay: Antitumor activity against HOP-62 cell line; details: Homo sapiens; in short: as §1
HL-60 = assay: Antitumor activity against HL-60(TB) leukemia cell line; details: Homo sapiens, read-out: Log LC50 (the source's name) (converted); in short: as §1
HOP-92 = assay: Antitumor activity against HOP-92 cell line; details: Homo sapiens, read-out: Log LC50 (the source's name) (converted); in short: as §1
HT-29 = assay: Antitumor activity against HT 29 cell line; details: Homo sapiens, read-out: Log LC50 (the source's name) (converted); in short: as §1
K562 = assay: Antitumor activity against K-562 leukemia cell line; details: Homo sapiens, read-out: Log LC50 (the source's name) (converted); in short: as §1
KM12 = assay: Antitumor activity against KM 12 cell line; details: Homo sapiens, read-out: Log LC50 (the source's name) (converted); in short: as §1
KM-20L2 = assay: Antitumor activity against KM 20L2 cell line; details: Homo sapiens; in short: as §1
IGROV-1 = assay: Antitumor activity against IGROVI cell line; details: Homo sapiens; in short: as §1
LXFL 529 = assay: Antitumor activity against […] cell line; details: Homo sapiens; in short: as §1
M14 = assay: Antitumor activity against M 14 cell line; details: Homo sapiens; in short: as §1
M19-MEL = assay: Antitumor activity against M 19-MEL cell line; details: Homo sapiens; in short: as §1
LOX IMVI = assay: Antitumor activity against LOX IMVI cell line; details: Homo sapiens; in short: as §1
MOLT-4 = assay: Antitumor activity against MOLT-4 leukemia cell line; details: Homo sapiens; in short: as §1
Malme-3M = assay: Antitumor activity against MALME-3M cell line; details: Homo sapiens; in short: as §1
NCI-H522 = assay: Antitumor activity against NCI-H522 cell line; details: Homo sapiens; in short: as §1
NCI-H226 = assay: Antitumor activity against NCI-H226 cell line; details: Homo sapiens; in short: as §1
OVCAR-8 = assay: Antitumor activity against OVCAR-8 cell line; details: Homo sapiens, read-out: Log LC50 (the source's name) (converted); in short: as §1
OVCAR-3 = assay: Antitumor activity against OVCAR-3 cell line; details: Homo sapiens; in short: as §1
NCI-H23 = assay: Antitumor activity against NCI-1123 cell line; details: Homo sapiens, read-out: Log LC50 (the source's name) (converted); in short: as §1
NCI-H322M = assay: Antitumor activity against NCI-H322M cell line; details: Homo sapiens, read-out: Log LC50 (the source's name) (converted); in short: as §1
NCI-H460 = assay: Antitumor activity against NCI-11460 cell line; details: Homo sapiens, read-out: Log LC50 (the source's name) (converted); in short: as §1
OVCAR-5 = assay: Antitumor activity against OVCAR-5 cell line; details: Homo sapiens; in short: as §1
RPMI-8226 = assay: Antitumor activity against RPMI-8226 leukemia cell line; details: Homo sapiens, read-out: Log LC50 (the source's name) (converted); in short: as §1
CAKI-1 = assay: Antitumor activity against Renal cancer CAKI-1 cell line; details: Homo sapiens, read-out: Log LC50 (the source's name) (converted); in short: as §1
786-0 = assay: Antitumor activity against Renal cancer 786-O cell line; details: Homo sapiens; in short: as §1
A498 = assay: Antitumor activity against Renal cancer A498 cell line; details: Homo sapiens, read-out: Log LC50 (the source's name) (converted); in short: as §1
ACHN = assay: Antitumor activity against Renal cancer ACHN cell line; details: Homo sapiens, read-out: Log LC50 (the source's name) (converted); in short: as §1
SN12C = assay: Antitumor activity against Renal cancer SN 12C cell line; details: Homo sapiens; in short: as §1
TK-10 = assay: Antitumor activity against Renal cancer TK-10 cell line; details: Homo sapiens; in short: as §1
UO-31 = assay: Antitumor activity against Renal cancer UO-31 cell line; details: Homo sapiens; in short: as §1
SK-MEL-2 = assay: Antitumor activity against SK-MEL-2 cell line; details: Homo sapiens, read-out: Log LC50 (the source's name) (converted); in short: as §1
SF-539 = assay: Antitumor activity against SF-539 cell line; details: Homo sapiens; in short: as §1
SNB-19 = assay: Antitumor activity against SNB-19 cell line; details: Homo sapiens
In short: (§2)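 Screened against a panel of up to 60 human cancer cell lines. Read-out is LC50, the drug concentration lethal to 50% of the cells, expressed as log LC50. The mean log LC50 across the screened lines is the centre line of the mean graph. Each line's deviation from that mean is shown as a bar.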

SNB- = assay: Antitumor activity against SNB-71 cell line; details: Homo sapiens, read-out: Log LC50 (the source's name) (converted); in short: as §2
SR = assay: Antitumor activity against SR leukemia cell line; details: Homo sapiens, read-out: Log LC50 (the source's name) (converted); in short: as §2
SW-620 = assay: Antitumor activity against SW-620 cell line; details: Homo sapiens; in short: as §2
SK-MEL-5 = assay: Antitumor activity against SK-MEL-5 cell line; details: Homo sapiens; in short: as §2
SNB-75 = assay: Antitumor activity against SNB-75 cell line; details: Homo sapiens; in short: as §2
SK-OV-3 = assay: Antitumor activity against SK-OV-3 cell line; details: Homo sapiens, read-out: Log LC50 (the source's name) (converted); in short: as §2
SK-MEL-28 = assay: Antitumor activity against SK-MEL-28 cell line; details: Homo sapiens; in short: as §2
UACC-257 = assay: Antitumor activity against UACC-257 cell line; details: Homo sapiens; in short: as §2
U-251 = assay: Antitumor activity against U251 cell line; details: Homo sapiens; in short: as §2
UACC-62 = assay: Antitumor activity against UACC-62 cell line; details: Homo sapiens, read-out: Log LC50 (the source's name) (converted); in short: as §2
[1] = Mean log10 LC50 was determined; in short: as §2
DMS-273 = assay: Antitumor activity against DMS 273 cell line; details: Homo sapiens, read-out: Log LC50 (the source's name) (converted); in short: as §1
DLD-1 = assay: Antitumor activity against DLD-1 cell line; details: Homo sapiens; in short: as §1
HCC 2998 = assay: Antitumor activity against HCC2998 cell line; details: Homo sapiens, read-out: Log LC50 (the source's name) (converted); in short: as §1
SF-268 = assay: Antitumor activity against SF-268 cell line; details: Homo sapiens; in short: as §1
RXF 393 = assay: Antitumor activity against Renal cancer RXF-393 cell line; details: Homo sapiens; in short: as §1
OVCAR-4 = assay: Antitumor activity against OVCAR-4 cell line; details: Homo sapiens; in short: as §1

## CC(=O)OC1CCCn2c1nc1c2C(=O)C(C)=C(N2CC2)C1=O (stereo unspecified)
A549
  LC50: 32.4 µM
CCRF-CEM
  CC50: > 100 µM
COLO 205
  CC50: 18.2 µM
DMS-114
  LC50: 7.76 µM
EKVX
  LC50: 3.98 µM
HCT-116
  CC50: 17.8 µM
HOP-62
  LC50: 1.82 µM
HL-60
  CC50: > 100 µM
HOP-92
  CC50: > 100 µM
HT-29
  CC50: 1.82 µM
K562
  CC50: > 100 µM
KM12
  CC50: 5.25 µM
KM-20L2
  LC50 (concentration lethal to 50% of cells): 4.68 µM
IGROV-1
  LC50: 30.9 µM
LXFL 529
  LC50: 4.9 µM
M14
  LC50: 0.794 µM
M19-MEL
  LC50: 35.5 µM
LOX IMVI
  LC50: 5.37 µM
MOLT-4
  LC50: > 100 µM
Malme-3M
  LC50: 2.34 µM
NCI-H522
  LC50: 3.72 µM
NCI-H226
  LC50: 3.98 µM
OVCAR-8
  CC50: 5.62 µM
OVCAR-3
  LC50: 6.31 µM
NCI-H23
  CC50: 3.98 µM
NCI-H322M
  CC50: 26.9 µM
NCI-H460
  CC50: 0.676 µM
OVCAR-5
  LC50: 4.9 µM
RPMI-8226
  CC50: > 100 µM
CAKI-1
  CC50: 3.31 µM
786-0
  LC50: 43.7 µM
A498
  CC50: 1.29 µM
ACHN
  CC50: 25.7 µM
SN12C
  LC50: 4.17 µM
TK-10
  LC50: 25.1 µM
UO-31
  LC50 (concentration lethal to 50% of cancer cells): 20 µM
SK-MEL-2
  CC50: 3.8 µM
SF-539
  LC50 (concentration lethal to 50% of cells): 14.1 µM
SNB-19
  LC50: 5.89 µM
SNB-
  CC50: 33.1 µM
SR
  CC50: > 100 µM
SW-620
  LC50: 53.7 µM
SK-MEL-5
  LC50: 0.661 µM
SNB-75
  LC50: 4.57 µM
SK-OV-3
  CC50: 7.08 µM
SK-MEL-28
  LC50: 6.03 µM
UACC-257
  LC50: 3.8 µM
U-251
  LC50: 3.39 µM
UACC-62
  CC50: 4.9 µM
[1]
  Mean log LC50: -5.04
DMS-273
  CC50: 5.37 µM
DLD-1
  LC50: 87.1 µM
HCC 2998
  CC50: 3.09 µM
SF-268
  LC50: 0.692 µM
RXF 393
  LC50: 4.68 µM
OVCAR-4
  LC50: 5.89 µM
